Results from paper PMC4928098 (NeuroImage, 2016).
Read-outs that look alike come from different tables or passages of the source.

Experiments:
P-gp [1] = biological target: P-gp (Homo sapiens, UniProt P08183); experiment: Human PET imaging at baseline and during tariquidar infusion; type: in vivo
Outline: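 Radioligand was given as a 376 ± 8 MBq bolus, followed by a 2-h dynamic PET with arterial sampling and HPLC metabolite separation. VT came from a three-tissue model including the acid metabolite, in six central regions. Paired one-tailed t-test.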

MRP1 (ABCC1) = MRP1 (ABCC1) (Homo sapiens, UniProt P33527); type: cell-based; conditions: for Percent Inhibition (%) of the fluorescent substrate: Mrp1, calcein-AM efflux, human cancer cells
Outline: (§1)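 Human cancer cells overexpressing a transporter, plus parental cells, were analysed by flow cytometry for efflux of a fluorescent probe: rhodamine-123 for P-gp, mitoxantrone for BCRP, calcein-AM for MRP1. Conditions were untreated parental cells, expressing cells with a transporter-specific inhibitor, expressing cells with test compound at 20 or 50 µM, and untreated expressing cells. Fluorescence was recorded on 10,000 cells and expressed as percent inhibition.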

BCRP (ABCG2) = biological target: T1, BCRP (ABCG2) (Homo sapiens, UniProt Q9UNQ0); type: cell-based; conditions: for Percent Inhibition (%) of the fluorescent substrate: BCRP, mitoxantrone efflux, human cancer cells
T1 sequence (Q9UNQ0 1-655): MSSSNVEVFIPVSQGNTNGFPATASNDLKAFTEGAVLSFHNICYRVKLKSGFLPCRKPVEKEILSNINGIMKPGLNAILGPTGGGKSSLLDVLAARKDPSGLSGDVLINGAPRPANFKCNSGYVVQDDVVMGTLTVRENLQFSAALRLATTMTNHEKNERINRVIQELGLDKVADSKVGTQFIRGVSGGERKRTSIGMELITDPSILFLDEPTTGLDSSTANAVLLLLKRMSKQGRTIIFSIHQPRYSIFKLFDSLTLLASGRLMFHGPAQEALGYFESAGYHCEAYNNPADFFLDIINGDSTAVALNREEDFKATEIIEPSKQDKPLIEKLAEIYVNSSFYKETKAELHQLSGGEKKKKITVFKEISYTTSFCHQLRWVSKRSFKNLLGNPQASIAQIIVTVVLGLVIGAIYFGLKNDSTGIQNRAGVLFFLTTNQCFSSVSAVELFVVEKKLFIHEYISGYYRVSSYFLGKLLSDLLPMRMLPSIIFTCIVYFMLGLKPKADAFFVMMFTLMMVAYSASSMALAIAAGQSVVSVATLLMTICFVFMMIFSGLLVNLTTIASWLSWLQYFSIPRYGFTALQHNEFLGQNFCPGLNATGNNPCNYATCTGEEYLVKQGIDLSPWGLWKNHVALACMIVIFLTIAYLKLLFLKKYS
Outline: as §1

P-gp (ABCB1) = P-gp (ABCB1) (Homo sapiens, UniProt P08183); type: cell-based; conditions: for Percent Inhibition (%) of the fluorescent substrate: P-gp, rhodamine-123 efflux, human cancer cells
Outline: as §1

P-gp [2] = conditions: rats pretreated with tariquidar; ref Choi et al., 2016; cited from earlier work
P-gp [3] = biological target: P-gp (Mus musculus, UniProt P21447); experiment: Ex vivo brain to plasma ratio of parent radioligand in P-gp knockout mice; conditions: P-gp KO mice, 30 min after iv injection, n=3
Outline: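 Wild-type, P-gp KO, BCRP KO and P-gp/BCRP KO mice (n=3 per group, 25.3 ± 1.2 g) were anesthetised with 1.5% isoflurane in oxygen. Radioligand (166 ± 49 µCi; 826 ± 205 mCi/µmol) was given iv via tail-vein cannula. At 30 min, blood was taken by cardiac puncture and brain excised. Parent was quantified by reversed-phase radio-HPLC with γ-counting. Brain/plasma parent ratios were compared across groups (mean ± SEM).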

[4] = humans, ref Ryu et al., 2007, cited from earlier work

Sequence of P-gp (ABCB1) (P08183 whole entry): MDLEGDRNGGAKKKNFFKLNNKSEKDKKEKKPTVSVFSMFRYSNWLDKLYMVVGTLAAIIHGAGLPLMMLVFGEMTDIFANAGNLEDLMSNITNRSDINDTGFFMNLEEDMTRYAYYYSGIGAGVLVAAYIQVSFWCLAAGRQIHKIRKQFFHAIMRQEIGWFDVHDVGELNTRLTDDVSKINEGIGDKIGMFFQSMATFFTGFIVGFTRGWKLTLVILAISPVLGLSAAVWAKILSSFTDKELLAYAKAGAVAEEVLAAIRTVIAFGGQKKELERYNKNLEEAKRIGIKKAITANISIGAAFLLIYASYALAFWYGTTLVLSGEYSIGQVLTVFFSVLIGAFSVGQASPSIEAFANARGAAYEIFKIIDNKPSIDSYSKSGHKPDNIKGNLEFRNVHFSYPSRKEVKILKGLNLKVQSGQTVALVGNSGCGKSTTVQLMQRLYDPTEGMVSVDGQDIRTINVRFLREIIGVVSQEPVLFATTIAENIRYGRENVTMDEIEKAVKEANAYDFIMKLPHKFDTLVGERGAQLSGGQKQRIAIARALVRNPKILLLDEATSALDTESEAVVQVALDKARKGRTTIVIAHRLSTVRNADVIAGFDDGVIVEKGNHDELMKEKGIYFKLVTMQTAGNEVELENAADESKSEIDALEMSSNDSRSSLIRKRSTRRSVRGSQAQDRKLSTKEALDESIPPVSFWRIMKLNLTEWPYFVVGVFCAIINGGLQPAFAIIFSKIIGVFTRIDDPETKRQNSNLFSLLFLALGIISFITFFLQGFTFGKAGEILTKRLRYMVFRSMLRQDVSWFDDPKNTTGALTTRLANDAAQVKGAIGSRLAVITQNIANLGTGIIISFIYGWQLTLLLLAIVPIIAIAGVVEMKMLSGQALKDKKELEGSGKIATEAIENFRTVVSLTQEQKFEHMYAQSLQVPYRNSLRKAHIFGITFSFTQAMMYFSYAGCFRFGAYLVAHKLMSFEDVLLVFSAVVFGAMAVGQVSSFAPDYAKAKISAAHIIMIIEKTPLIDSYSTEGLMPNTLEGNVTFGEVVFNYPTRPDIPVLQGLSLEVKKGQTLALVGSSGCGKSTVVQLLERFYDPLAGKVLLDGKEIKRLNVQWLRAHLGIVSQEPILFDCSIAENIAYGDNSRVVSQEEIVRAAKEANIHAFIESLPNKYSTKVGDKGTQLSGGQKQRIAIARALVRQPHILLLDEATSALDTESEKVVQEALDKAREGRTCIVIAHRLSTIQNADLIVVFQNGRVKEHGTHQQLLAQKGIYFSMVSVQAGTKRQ
Sequence of P-gp (Homo sapiens, UniProt P08183) (P08183 whole entry, the tested form may be a part): as the sequence (P08183 whole entry) above
Sequence of MRP1 (ABCC1) (P33527 whole entry): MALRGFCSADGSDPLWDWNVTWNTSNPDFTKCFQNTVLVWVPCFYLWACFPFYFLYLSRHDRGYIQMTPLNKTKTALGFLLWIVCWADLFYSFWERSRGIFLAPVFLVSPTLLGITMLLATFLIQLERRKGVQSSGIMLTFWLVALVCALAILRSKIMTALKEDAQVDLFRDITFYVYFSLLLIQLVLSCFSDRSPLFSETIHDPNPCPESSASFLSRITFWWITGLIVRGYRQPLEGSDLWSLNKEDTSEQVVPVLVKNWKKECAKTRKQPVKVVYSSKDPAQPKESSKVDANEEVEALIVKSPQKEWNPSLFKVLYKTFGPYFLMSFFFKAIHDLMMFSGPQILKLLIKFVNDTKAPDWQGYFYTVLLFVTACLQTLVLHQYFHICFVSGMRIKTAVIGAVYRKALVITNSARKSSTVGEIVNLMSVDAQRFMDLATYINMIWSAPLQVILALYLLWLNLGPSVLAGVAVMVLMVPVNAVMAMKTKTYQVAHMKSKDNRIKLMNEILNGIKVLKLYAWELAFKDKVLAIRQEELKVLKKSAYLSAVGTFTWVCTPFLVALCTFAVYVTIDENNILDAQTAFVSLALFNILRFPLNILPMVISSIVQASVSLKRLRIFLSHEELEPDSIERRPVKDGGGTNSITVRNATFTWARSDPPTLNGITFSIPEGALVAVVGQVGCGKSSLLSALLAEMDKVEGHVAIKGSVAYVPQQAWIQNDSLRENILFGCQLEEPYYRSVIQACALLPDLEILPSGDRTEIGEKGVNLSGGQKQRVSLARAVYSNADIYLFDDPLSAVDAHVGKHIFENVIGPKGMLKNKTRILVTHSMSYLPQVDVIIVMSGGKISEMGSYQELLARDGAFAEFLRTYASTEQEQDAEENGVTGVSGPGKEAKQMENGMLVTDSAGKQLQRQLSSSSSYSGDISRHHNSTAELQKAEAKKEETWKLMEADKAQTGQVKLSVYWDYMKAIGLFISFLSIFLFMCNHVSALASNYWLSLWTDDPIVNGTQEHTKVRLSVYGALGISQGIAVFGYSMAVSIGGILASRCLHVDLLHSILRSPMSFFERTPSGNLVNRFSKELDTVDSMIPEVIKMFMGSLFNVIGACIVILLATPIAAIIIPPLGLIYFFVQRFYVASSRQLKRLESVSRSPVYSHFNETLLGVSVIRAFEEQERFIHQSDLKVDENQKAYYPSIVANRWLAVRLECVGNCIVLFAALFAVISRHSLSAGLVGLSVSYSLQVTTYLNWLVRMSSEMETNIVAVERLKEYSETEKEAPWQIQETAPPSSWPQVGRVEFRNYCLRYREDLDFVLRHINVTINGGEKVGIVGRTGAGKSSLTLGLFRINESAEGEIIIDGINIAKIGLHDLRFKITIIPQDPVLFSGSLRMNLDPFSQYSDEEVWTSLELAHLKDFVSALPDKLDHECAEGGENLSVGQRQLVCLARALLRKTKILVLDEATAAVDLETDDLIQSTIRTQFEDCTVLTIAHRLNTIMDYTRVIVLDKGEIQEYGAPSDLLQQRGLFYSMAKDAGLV

O=C(O)[C@H]1CC[C@H]([18F])CC1 [^18F-FC]
Estimated concentration in brain as percent of that of the parent radioligand (P-gp [1]; during most of the scan, radiometabolite): 2–3%
Concentration in brain compared to the total radioactivity (P-gp [1]; estimated by compartmental modeling, radiometabolite): ~ 5%

COc1ccccc1N1CCN(CCN(C(=O)C2CCC(F)CC2)c2ccccn2)CC1 (stereo not shown) [FCWAY]
Percent Inhibition (%) of the fluorescent substrate (MRP1 (ABCC1); 20 uM): 3.1%
Percent Inhibition (%) of the fluorescent substrate (MRP1 (ABCC1); 50 uM): 5.4%
Substrate status for transporter (in vitro substrate inhibition) (MRP1 (ABCC1); MRP1 overexpressing human cancer cells): weak substrate
Percent Inhibition (%) of the fluorescent substrate (BCRP (ABCG2); 20 uM): 6.8%
Percent Inhibition (%) of the fluorescent substrate (BCRP (ABCG2); 50 uM): 8.6%
Substrate status for transporter (in vitro substrate inhibition) (BCRP (ABCG2); BCRP overexpressing human cancer cells): weak substrate
Percent Inhibition (%) of the fluorescent substrate (P-gp (ABCB1); 20 uM): 0.8%
Percent Inhibition (%) of the fluorescent substrate (P-gp (ABCB1); 50 uM): 4.0%
Substrate status for transporter (in vitro substrate inhibition) (P-gp (ABCB1); P-gp overexpressing human cancer cells): weak substrate

COc1ccccc1N1CCN(CCN(C(=O)C2CCC(C[18F])CC2)c2ccccn2)CC1 (stereo not shown) [^18F-Mefway]
Increase of brain uptake after tariquidar pretreatment (P-gp [2]): 1.6 fold

CNC(=O)C(CCN1CCC(O)(c2ccc(Cl)cc2)CC1)(c1ccccc1)c1ccccc1 [dLop, desmethyl-loperamide, reference compound]
Percent Inhibition (%) of the fluorescent substrate (P-gp (ABCB1); 20 uM): 10.0%
Percent Inhibition (%) of the fluorescent substrate (P-gp (ABCB1); 50 uM): 25.0%

COc1ccccc1N1CCN(CCN(C(=O)c2ccc(F)cc2)c2ccccn2)CC1 [MPPF, reference compound]
Percent Inhibition (%) of the fluorescent substrate (MRP1 (ABCC1); 20 uM): 13.1%
Percent Inhibition (%) of the fluorescent substrate (MRP1 (ABCC1); 50 uM): 19.9%

COc1ccccc1N1CCN(CCN(C(=O)C2CCC([18F])CC2)c2ccccn2)CC1 (stereo not shown) [^18F-FCWAY]
Brain uptake (brain to plasma ratio) in comparison to wild type mice (P-gp [3]): increased
Peak brain radioactivity uptake (P-gp [1]; baseline, after bolus injection, healthy subjects): around 3 SUV
Change of non-displaceable binding potential (BPND) after tariquidar (P-gp [1]; i.v. tariquidar treatment, n=8): changed insignificantly
Increase in mean distribution volume (VT) with tariquidar treatment (P-gp [1]; tariquidar 2 or 4 mg/kg iv infusion, six brain regions, n=8): 60–100%
Time of peak uptake in brain ([4]; with disulfiram administration): five to seven
Time of peak in brain after injection ([4]; without disulfiram): one to three
